MrgX1 antag = human MrgX1 receptor antagonism, primary screen. MRGX1-HEK293 calcium flux, Fluo-4, BAM8-22 antagonism; active compounds read low. B-score at 10 µM. 310,000 tested, 1.3% active. AID 588676;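 active = calcium-response B-score plate-corrected more than 3 library SD below zero, starting fluorescence within 5 deviations, no agonist response on first addition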;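 also: peak minus trough fluorescence over baseline after final BAM8-22 challenge near maximal dose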
Target sequence (Q96LB2 whole entry, looked up): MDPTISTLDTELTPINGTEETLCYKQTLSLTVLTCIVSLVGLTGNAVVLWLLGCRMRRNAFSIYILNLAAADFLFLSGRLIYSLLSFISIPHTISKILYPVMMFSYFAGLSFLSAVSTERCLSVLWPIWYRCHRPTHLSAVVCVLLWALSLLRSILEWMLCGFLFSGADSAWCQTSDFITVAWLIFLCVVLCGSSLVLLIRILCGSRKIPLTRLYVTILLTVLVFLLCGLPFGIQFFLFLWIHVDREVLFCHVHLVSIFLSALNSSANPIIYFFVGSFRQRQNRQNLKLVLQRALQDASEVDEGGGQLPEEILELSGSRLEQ
RGS4 pot = potentiators or activators of RGS4. HEK293 M3R/inducible RGS4, carbachol calcium flux Fluo4; active compounds read low. B-score at 10 µM. 310,000 tested, 0.92% active;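 active = B-score of the integrated calcium signal more than 4 SD below the library mean, with starting fluorescence not abnormally high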;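 also: negative B-score means reduced calcium response which marks RGS4 activation or potentiation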
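System: HEK293 FlpIn-TREx cells, stable M3R, doxycycline-inducible RGS4. Timing: overnight RGS4 induction, 30 min dye load 37 °C, 20 min compound RT. Also added: carbachol, ECmax concentration. Measured by: Fluo4 fluorescence kinetic imaging of calcium. Evaluation: integrated calcium ratio converted to B score.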
MrgX1 agonist = human MrgX1 receptor agonism, primary screen | Q96LB2 | 310,000 tested, 0.44% active | AID 588627 | MrgX1-HEK293 cells, Fluo-4 calcium fluorescence, agonist mode; active compounds read high | B-score at 10 µM;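 active = calcium response B-score plate-corrected fluorescence ratio at least 3 library SD, with starting fluorescence B-score inside 5 SD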
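Assay system: stable human MrgX1 HEK293 cell line. Quantity: 15,000 cells per well. Schedule: cells plated overnight, dye loaded 0.5 h 37 °C, 0.5 h room temperature. Detection: Fluo-4 NW calcium-flux fluorescence, kinetic read. Read-out basis: peak-minus-minimum fluorescence over baseline, converted to B scores. Control set: positive and negative control wells on each plate.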
RGS4 block = inhibitors of human RGS4 | P49798 | HEK293 M3R/RGS4 inducible, Fluo-4 calcium flux; active compounds read high; triggered by carbachol at its EC20 | B-score at 10 µM | 310,000 tested, 0.45% active | AID 463165;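 active = B-score, a plate-corrected calcium signal, over three deviations above library mean, with baseline fluorescence within five deviations of library mean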;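 also: RGS4 expression induced by doxycycline in cells with stable M3 receptor; B-score is computed from the integrated fluorescence ratio over baseline after carbachol; higher B-score means a larger calcium signal and so more RGS4 inhibition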
Target sequence (P49798 whole entry, looked up): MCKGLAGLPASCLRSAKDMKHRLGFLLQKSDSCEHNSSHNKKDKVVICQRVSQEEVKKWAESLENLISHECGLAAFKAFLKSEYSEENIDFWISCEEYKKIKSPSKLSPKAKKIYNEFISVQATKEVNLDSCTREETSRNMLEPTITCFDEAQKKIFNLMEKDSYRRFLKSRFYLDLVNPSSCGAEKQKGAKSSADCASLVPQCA
MrgX1 PAM = human MrgX1 positive allosteric modulation, primary screen. B-score at 10 µM. 310,000 tested, 0.63% active. Q96LB2. MrgX1-HEK293, Fluo-4 calcium flux, FDSS; active compounds read high. AID 588675;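 active = plate-corrected calcium response at least 3 library SD above typical, normal starting fluorescence, not activating the receptor alone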;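 also: compound read alongside a low EC10 to EC30 dose of BAM8-22 agonist; peak minus trough fluorescence over baseline measured at the second addition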
MrgX1 ag confirm = reconfirmed activator of human MrgX1 receptor signaling. 600 tested, 78% active. MrgX1-HEK293, Fluo-4 calcium fluorescence, FDSS. shares compounds with MrgX1 agonist. activation, % at 10 µM;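 active = calcium signal rise, corrected for plate position, at least 3 library SD high, with starting brightness within 5 such deviations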
HEK293 Ca flux = activity in parental HEK293 cells lacking MrgX1. shares compounds with MrgX1 antag. Fluo-4 calcium fluorescence, FDSS. fluorescence ratio F(max-min)/F0 at 10 µM. 4,000 tested, 2% active. AID 624111;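 active = duplicate-averaged calcium fluorescence ratio at least three times the standard deviation of buffer wells, a nonspecific response in parental cells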
HEK293 Ca counter = counter-screen for MrgX1 allosteric activators: effect in parental HEK293 cells; shares compounds with MrgX1 antag; parental HEK293 calcium flux, Fluo-4 fluorescence ratio; active compounds read high; fluorescence ratio F(max-min)/F0 at 10 µM; 4,000 tested, 0.4% active; AID 624114;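 active = calcium fluorescence ratio, averaged over duplicates, at least 3 SD of the buffer-well ratio, meaning a nonspecific response in receptor-free cells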;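 also: untransfected parental HEK293 lacking MrgX1 used as counterscreen for MrgX1 allosteric activators; fluorescence change taken during the second addition on a kinetic imager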
HEK293 Ca cntr2 = activity in parental HEK293 cells lacking MrgX1 receptor; shares compounds with MrgX1 antag; Fluo-4 calcium fluorescence (FDSS); active compounds read high; fluorescence ratio F(max-min)/F0 at 10 µM; AID 624115; 4,000 tested, 8.7% active;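 active = calcium fluorescence ratio at least three times the spread of buffer wells, meaning a non-specific response in parental cells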
* hit, by the source's call. Only some compounds are listed: those with a hit (about 3.5% of all), similar ones and a draw of the others.

How did NC(=O)c1cnn2c(C(F)(F)F)cc(-c3ccccc3)nc12 do in these assays?
MrgX1 antag: inactive; RGS4 pot: inactive; MrgX1 agonist: inactive; RGS4 block: inactive; MrgX1 PAM: inactive

Results for CC1(c2ccccc2)CC(C)(C)N2C(=O)C(=O)c3cccc1c32 (configuration not stated) ?
MrgX1 antag: inactive; RGS4 pot: inactive; MrgX1 agonist: 29*; RGS4 block: inactive; MrgX1 PAM: inactive; MrgX1 ag confirm: inactive; HEK293 Ca flux: inactive; HEK293 Ca counter: inactive; HEK293 Ca cntr2: inactive

How did O=c1c2ccccc2sn1-c1ccccc1 do in these assays?
MrgX1 antag: inactive; RGS4 pot: inactive; MrgX1 agonist: 41*; RGS4 block: inactive; MrgX1 PAM: inactive; MrgX1 ag confirm: 229%*; HEK293 Ca flux: inactive; HEK293 Ca counter: inactive; HEK293 Ca cntr2: 49*

What do the screens show for `CCCn1nnnc1SCC(=O)NCc1ccccc1`?
MrgX1 antag: inactive; RGS4 pot: inactive; MrgX1 agonist: inactive; RGS4 block: inactive; MrgX1 PAM: inactive

What do the screens show for `O=C(O)C/C(=C\c1cc(Cl)c2c(c1)OCO2)c1nc2ccccc2s1`?
MrgX1 antag: inactive; RGS4 pot: inactive; MrgX1 agonist: 35*; RGS4 block: inactive; MrgX1 PAM: inactive; MrgX1 ag confirm: 91%*; HEK293 Ca flux: inactive; HEK293 Ca counter: inactive; HEK293 Ca cntr2: inactive

What do the screens show for `Cc1nn(C)c(C(=O)N/N=C/c2cc3c(cc2Br)OCO3)c1Br`?
MrgX1 antag: inactive; RGS4 pot: inactive; MrgX1 agonist: inactive; RGS4 block: inactive; MrgX1 PAM: inactive

How did O=C(CSc1nnc(CNC(=O)c2cccs2)o1)Nc1ccc(Br)cc1 do in these assays?
MrgX1 antag: inactive; RGS4 pot: inactive; MrgX1 agonist: inactive; RGS4 block: inactive; MrgX1 PAM: inactive

Results for Cc1ccccc1NS(=O)(=O)c1ccc(C(=O)N2CCCC2)cc1 ?
MrgX1 antag: inactive; RGS4 pot: inactive; MrgX1 agonist: inactive; RGS4 block: inactive; MrgX1 PAM: inactive

What do the screens show for `CC(NC(=O)c1cnccn1)c1ccc(S(N)(=O)=O)cc1` (configuration not stated)?
MrgX1 antag: inactive; RGS4 pot: inactive; MrgX1 agonist: inactive; RGS4 block: inactive; MrgX1 PAM: inactive

What do the screens show for `Cn1c2c(c(=O)n(C)c1=O)[C@@]1(C(=O)Nc3ccccc31)C(C#N)=C(N)O2`?
MrgX1 antag: inactive; RGS4 pot: inactive; MrgX1 agonist: 41*; RGS4 block: inactive; MrgX1 PAM: inactive; MrgX1 ag confirm: 173%*; HEK293 Ca flux: inactive; HEK293 Ca counter: inactive; HEK293 Ca cntr2: inactive

How did OC(CNCc1ccc(F)cc1)(c1ccc(F)cc1)c1ccc(F)cc1 do in these assays?
MrgX1 antag: inactive; RGS4 pot: inactive; MrgX1 agonist: inactive; RGS4 block: inactive; MrgX1 PAM: inactive

How did CC(C)(Cc1ccccc1)/[N+]([O-])=C\c1ccccc1 do in these assays?
MrgX1 antag: inactive; RGS4 pot: inactive; MrgX1 agonist: inactive; RGS4 block: inactive; MrgX1 PAM: inactive

What do the screens show for `O=C(NNC(=S)Nc1ccc(F)cc1F)c1ccco1`?
MrgX1 antag: inactive; RGS4 pot: inactive; MrgX1 agonist: inactive; RGS4 block: inactive; MrgX1 PAM: inactive

What do the screens show for `CCOC(=O)c1c(NC(=O)CSc2nc3ccc(OC)cc3[nH]2)sc2c1CC(C)(C)NC2(C)C`?
MrgX1 antag: inactive; RGS4 pot: inactive; MrgX1 agonist: inactive; RGS4 block: inactive; MrgX1 PAM: inactive

How did O=C(NC(=S)NNC(=O)[C@H]1C[C@@H]1c1ccccc1)c1cccc(F)c1 do in these assays?
MrgX1 antag: inactive; RGS4 pot: inactive; MrgX1 agonist: 159*; RGS4 block: inactive; MrgX1 PAM: inactive; MrgX1 ag confirm: 600%*; HEK293 Ca flux: inactive; HEK293 Ca counter: inactive; HEK293 Ca cntr2: 105*

How did COc1cc([N+](=O)[O-])cc(/C=N/NC(=O)C(O)(c2ccccc2)c2ccccc2)c1O do in these assays?
MrgX1 antag: inactive; RGS4 pot: inactive; MrgX1 agonist: inactive; RGS4 block: inactive; MrgX1 PAM: inactive

How did O=C(NC(=S)NNC(=O)c1ccco1)c1ccc(Br)cc1 do in these assays?
MrgX1 antag: inactive; RGS4 pot: inactive; MrgX1 agonist: 135*; RGS4 block: inactive; MrgX1 PAM: inactive; MrgX1 ag confirm: 543%*; HEK293 Ca flux: inactive; HEK293 Ca counter: inactive; HEK293 Ca cntr2: 98*

Results for O=C(NNC(=S)NC(=O)c1ccco1)c1ccc(F)cc1 ?
MrgX1 antag: inactive; RGS4 pot: inactive; MrgX1 agonist: 69*; RGS4 block: inactive; MrgX1 PAM: inactive; MrgX1 ag confirm: 201%*; HEK293 Ca flux: inactive; HEK293 Ca counter: inactive; HEK293 Ca cntr2: 47*

What do the screens show for `O=C(Nc1ccccc1)Nc1ccc2ccccc2c1`?
MrgX1 antag: inactive; RGS4 pot: inactive; MrgX1 agonist: 34*; RGS4 block: inactive; MrgX1 PAM: inactive; MrgX1 ag confirm: inactive; HEK293 Ca flux: inactive; HEK293 Ca counter: inactive; HEK293 Ca cntr2: inactive

How did COc1ccnc(CSC(N)=Nc2ccc(F)cc2)c1 do in these assays?
MrgX1 antag: inactive; RGS4 pot: inactive; MrgX1 agonist: 75*; RGS4 block: inactive; MrgX1 PAM: inactive; MrgX1 ag confirm: 383%*; HEK293 Ca flux: inactive; HEK293 Ca counter: inactive; HEK293 Ca cntr2: 75*

How did CCOc1cc(/C=C/C(=O)c2ccc(OC)c(CN3CCOCC3)c2)cc(Br)c1O do in these assays?
MrgX1 antag: inactive; RGS4 pot: inactive; MrgX1 agonist: 143*; RGS4 block: inactive; MrgX1 PAM: inactive; MrgX1 ag confirm: 675%*; HEK293 Ca flux: inactive; HEK293 Ca counter: inactive; HEK293 Ca cntr2: 131*

How did Nc1nonc1C(=O)NCCNCc1cc(Br)ccc1OCc1ccccc1F do in these assays?
MrgX1 antag: inactive; RGS4 pot: inactive; MrgX1 agonist: inactive; RGS4 block: inactive; MrgX1 PAM: inactive

What do the screens show for `CN(C)CC#CCC(O)(c1ccccc1)C1CCCCC1` (configuration not stated)?
MrgX1 antag: inactive; RGS4 pot: inactive; MrgX1 agonist: inactive; RGS4 block: inactive; MrgX1 PAM: inactive
